For assay [1], the target named is T1, Angiotensin-converting enzyme (Homo sapiens, UniProt P12821). The assay is described as follows: Inhibitory concentration was evaluated by Inhibiting 50% of Angiotensin I converting enzyme activity using 50 uM N-Cbz-Phe-His-Leu as substrate.
The next assay deals with T2, Neprilysin (Oryctolagus cuniculus, UniProt P08049).
T2 sequence (P08049 whole entry): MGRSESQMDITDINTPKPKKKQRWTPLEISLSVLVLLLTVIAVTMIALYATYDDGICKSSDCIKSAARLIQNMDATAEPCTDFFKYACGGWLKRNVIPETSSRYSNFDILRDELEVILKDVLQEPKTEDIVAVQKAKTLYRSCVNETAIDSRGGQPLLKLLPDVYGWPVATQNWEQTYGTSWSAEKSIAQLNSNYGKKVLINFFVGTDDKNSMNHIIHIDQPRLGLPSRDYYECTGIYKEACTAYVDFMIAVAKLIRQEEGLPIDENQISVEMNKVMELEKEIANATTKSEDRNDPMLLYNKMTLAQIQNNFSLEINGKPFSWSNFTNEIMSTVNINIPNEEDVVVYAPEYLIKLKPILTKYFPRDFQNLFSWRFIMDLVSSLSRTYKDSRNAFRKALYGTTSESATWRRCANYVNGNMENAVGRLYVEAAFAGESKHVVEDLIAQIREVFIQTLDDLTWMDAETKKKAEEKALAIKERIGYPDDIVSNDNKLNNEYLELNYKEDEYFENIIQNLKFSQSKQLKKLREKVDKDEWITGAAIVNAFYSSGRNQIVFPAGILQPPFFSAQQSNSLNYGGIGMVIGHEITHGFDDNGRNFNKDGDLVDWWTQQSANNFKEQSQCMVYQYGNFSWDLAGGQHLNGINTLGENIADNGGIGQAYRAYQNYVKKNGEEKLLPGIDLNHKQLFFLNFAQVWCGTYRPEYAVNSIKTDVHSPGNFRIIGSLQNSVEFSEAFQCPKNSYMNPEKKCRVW
The assay is described as follows: Inhibitory concentration was evaluated by Inhibiting 50% of Neutral endopeptidase enzyme (NEP) activity using 20 nM [3H]D-Ala2-Leu-enkephalin as substrate. In a few lines: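 NEP purified to homogeneity from rabbit kidney, final 1 pmol/100 μL. Preincubated 15 min at 25 °C with or without increasing inhibitor concentrations in 50 mM Tris-HCl pH 7.4. [3H]-D-Ala2-Leu-enkephalin added to a final 20 nM. Stopped after 30 min with 0.5 M HCl. Tritiated metabolites separated on polystyrene beads. IC50 by log probit of five concentrations, mean ± SEM of three independent experiments.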

Assay [2] concerns the target T1, Angiotensin-converting enzyme. The assay is described as follows: Inhibitory concentration was evaluated by inhibiting 50% of Angiotensin I Converting Enzyme activity using 50 uM N-Cbz-Phe-His-Leu as substrate. In a few lines:
(§1)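 Recombinant human ACE preincubated 15 min at 37 °C with various inhibitor concentrations in 50 mM Tris-HCl pH 7.4. N-Cbz-Phe-His-Leu then added to a final 0.05 mM. Reaction ran 15 min and was stopped with 2 M NaOH. His-Leu measured fluorimetrically (ex 365, em 495 nm) against a His-Leu calibration curve. IC50 by log probit of five concentrations, mean ± SEM of three independent experiments.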

Assay [3] shares this target. Nature of the assay: Inhibitory concentration was evaluated by inhibiting 50% of Angiotensin I Converting Enzyme activity using 50 micro M N-Cbz-Phe-His-Leu as substrate. In short, it runs like this:
as §1

T1 sequence (P12821 whole entry): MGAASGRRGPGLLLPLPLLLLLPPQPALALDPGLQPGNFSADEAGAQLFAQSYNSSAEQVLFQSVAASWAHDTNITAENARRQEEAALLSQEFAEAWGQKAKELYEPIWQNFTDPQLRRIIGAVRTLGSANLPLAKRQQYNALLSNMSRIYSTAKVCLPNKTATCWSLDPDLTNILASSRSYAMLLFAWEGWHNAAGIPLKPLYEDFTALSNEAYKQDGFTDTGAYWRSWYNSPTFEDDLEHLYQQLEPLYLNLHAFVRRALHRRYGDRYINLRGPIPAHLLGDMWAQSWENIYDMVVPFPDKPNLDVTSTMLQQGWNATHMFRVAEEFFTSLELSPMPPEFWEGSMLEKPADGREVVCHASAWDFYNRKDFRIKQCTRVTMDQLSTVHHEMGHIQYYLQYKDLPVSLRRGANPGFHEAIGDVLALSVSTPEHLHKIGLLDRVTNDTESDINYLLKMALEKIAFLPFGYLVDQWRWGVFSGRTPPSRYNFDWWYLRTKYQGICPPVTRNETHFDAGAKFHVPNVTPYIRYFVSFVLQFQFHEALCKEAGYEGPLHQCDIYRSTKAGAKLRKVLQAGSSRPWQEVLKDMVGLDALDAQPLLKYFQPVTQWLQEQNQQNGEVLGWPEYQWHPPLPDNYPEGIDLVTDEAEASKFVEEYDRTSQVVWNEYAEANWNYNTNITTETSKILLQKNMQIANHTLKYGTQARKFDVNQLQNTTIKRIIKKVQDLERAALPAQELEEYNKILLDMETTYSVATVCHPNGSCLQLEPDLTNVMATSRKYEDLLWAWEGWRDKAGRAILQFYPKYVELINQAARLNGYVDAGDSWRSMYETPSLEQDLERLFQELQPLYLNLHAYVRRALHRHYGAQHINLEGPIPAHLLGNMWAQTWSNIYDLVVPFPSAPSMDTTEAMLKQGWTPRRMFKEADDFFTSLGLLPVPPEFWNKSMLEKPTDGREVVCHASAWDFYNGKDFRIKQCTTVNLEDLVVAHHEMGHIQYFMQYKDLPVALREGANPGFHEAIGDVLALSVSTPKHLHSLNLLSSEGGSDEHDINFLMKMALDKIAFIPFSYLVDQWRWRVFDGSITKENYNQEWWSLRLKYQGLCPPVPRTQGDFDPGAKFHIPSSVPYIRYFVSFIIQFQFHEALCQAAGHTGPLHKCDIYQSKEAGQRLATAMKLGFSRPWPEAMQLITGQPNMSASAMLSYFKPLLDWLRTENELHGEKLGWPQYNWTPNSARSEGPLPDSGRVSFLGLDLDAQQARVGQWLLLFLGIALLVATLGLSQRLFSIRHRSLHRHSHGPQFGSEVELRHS

One may read the IC50 as the concentration needed to halve the response being measured. Read a low IC50 as greater potency in that assay. For the compound `CCCCC(NC(=O)C(Cc1ccccc1)C(C)S)C(=O)NC(Cc1ccc(O)cc1)C(=O)O` (stereo not given), the IC50 in assay [1] was 6100 nM; against Neprilysin it was 50 nM.
Turning to `CC(C)C(C(=O)NC(Cc1ccc(O)cc1)C(=O)O)C(S)CCc1ccccc1` (stereo not given), the IC50 came to 4500 nM in assay [2] and 53 nM against Neprilysin.
In the case of `CCC(C)C(NC(=O)C(Cc1ccccc1)C(C)S)C(=O)NC(Cc1ccc(O)cc1)C(=O)O` (stereo not given), the IC50 was 300 nM in assay [1] and 380 nM at Neprilysin.
Turning to `O=C(O)C(Cc1ccc(O)cc1)NC(=O)C(Cc1ccccc1)C(S)CCc1ccccc1` (stereo not given), the results for the IC50 (in assay [2]; at Neprilysin) were 1600 nM and 180 nM, respectively.
Taken in the same sequence, the figures for `CC(C)CC(S)C(Cc1ccccc1)C(=O)NC(Cc1ccc(O)cc1)C(=O)O` (stereo not given) were 710 nM and 26 nM.
Taken in the same sequence, the figures for `CC(C)C[C@@H](S)[C@H](Cc1ccccc1)C(=O)N[C@@H](C)C(=O)O` were 5000 nM and 20 nM.
For the compound `CC(S)C(Cc1ccccc1)C(=O)NCC(=O)O` (stereo not given), the IC50 turned out to be 11000 nM in assay [1] and 50 nM against Neprilysin.
For the compound `CC(C)CC(S)CC(=O)NC(Cc1ccccc1)C(=O)NC(Cc1ccc(O)cc1)C(=O)O` (stereo not given), the IC50 in assay [1] is 2800 nM; on Neprilysin it was 50 nM.
For the compound `CC(NC(=O)C(Cc1ccccc1)C(S)CCc1ccccc1)C(=O)O` (stereo not given), the IC50 in assay [2] was determined as 4000 nM; at Neprilysin, 44 nM.
`CC(C)C(NC(=O)C(Cc1ccccc1)C(C)S)C(=O)NC(Cc1ccc(O)cc1)C(=O)O` (stereo not given): the IC50 was 1300 nM in assay [1] and 320 nM against Neprilysin.
For `CC(C)CC(S)C(Cc1ccccc1)C(=O)NC(C)C(=O)O` (stereo not given), the IC50 in assay [2] amounted to 12000 nM; on Neprilysin it was 14 nM.
Taken in the same sequence, the figures for `CC(C)CC(S)CC(=O)NC(Cc1ccccc1)C(=O)O` (stereo not given) were 10000 nM and 37 nM.
Taken in the same sequence, the figures for `CC(C)C[C@H](S)[C@H](Cc1ccccc1)C(=O)N[C@@H](C)C(=O)O` were 10000 nM and 35 nM.
Regarding `CC(C)C[C@H](S)[C@@H](Cc1ccccc1)C(=O)N[C@@H](C)C(=O)O`, the IC50 in assay [3] was found to be 16100 nM; on Neprilysin, 3.6 nM.
For `CC(C)CC(S)[C@H](Cc1ccccc1)C(=O)N[C@@H](C)C(=O)O` (stereo not given in full), the IC50 in assay [2] turned out to be 4000 nM; at Neprilysin, 40 nM.

The record behind these values is ChEMBL document CHEMBL1126948, “Exploration of neutral endopeptidase active site by a series of new thiol-containing inhibitors” (J Med Chem, 1993).
